Experimental data from different studies.
Protocols differ between the studies behind these lines.
Target: Serine/threonine-protein kinase 33 (STK33, Homo sapiens, UniProt Q9BYT3)

`CN(c1nccc(-c2cnn3ncccc23)n1)C1CC1` gave a remaining binding of 100% (binding; 1 µM).
With `CC1=C(C#N)[C@@H](c2ccc3[nH]nc(C)c3c2)C(C#N)=C(c2ccc(Cl)cc2)N1` the remaining binding was 90.9% (cell-free assay, competition with immobilised ligand; 1 µM).
For `O=C(c1ccc(Nc2ncc(Cl)c(-c3ccc(Cl)s3)n2)cc1)N1CCC(N2CCCC2)CC1`, the remaining binding was 56% (binding, competition with immobilised ligand; 1 µM).
`COc1cnc(Nc2cccc(S(N)(=O)=O)c2)nc1N1CCN(c2ccccc2)CC1` has a remaining binding of 100% (binding, competition with immobilised ligand; 1 µM).
The remaining binding of `CC1CCCN1c1nccc(-c2cnn3ncccc23)n1` (stereo not shown) is reported as 100% (binding; 1 µM).
`O=C(NCC1CCOCC1)c1n[nH]cc1NC(=O)c1c(F)cccc1F` gave a remaining binding of 79% (binding, competition with immobilised ligand; 1 µM).
`CO[C@@H](C)c1c(Nc2ccc([C@H](N(C)C(=O)C3CCS(=O)(=O)CC3)C(F)(F)F)cc2)cnc2cc(Cl)nn12` gave a remaining binding of 51% (cell-free assay, competition with immobilised ligand; 1 µM).
With `O=C(c1ccc(Nc2ncc(Cl)c(-c3cc4ccccc4s3)n2)cc1)N1CCC(N2CCCC2)CC1` the remaining binding was 38% (binding, competition with immobilised ligand; 1 µM).
`COc1cnc(Nc2cccc(S(N)(=O)=O)c2)nc1N1CCN(c2ccccc2)C(=O)C1` gave a remaining binding of 93% (binding, competition with immobilised ligand; 1 µM).
`CNC(=O)c1ccc(Nc2ncc(C(F)(F)F)c(NCc3nccnc3N(C)S(C)(=O)=O)n2)cc1` gave a remaining binding of 68% (cell-free assay, competition with immobilised ligand; 0.1 µM).
With `O=C(NCCCN1CCOCC1)c1ccc(Nc2ncc(Cl)c(-c3ccc(Cl)s3)n2)cc1` the remaining binding was 68% (binding, competition with immobilised ligand; 1 µM).
For `CN(CCCC(F)(F)F)c1nccc(-c2cnn3ncccc23)n1`, the remaining binding was 100% (binding; 1 µM).
`c1cncc(-c2cccc(Nc3nccc(NC4CCCCC4)n3)c2)c1` has a remaining binding of 44% (binding, competition with immobilised ligand; 10 µM).
For `CN(c1ccnc(CNc2nc(Nc3ccc4c(c3)CC(=O)N4)ncc2C(F)(F)F)n1)S(C)(=O)=O`, the remaining binding was 15% (cell-free assay, competition with immobilised ligand; 1 µM).
The remaining binding of `C[C@H]1CCN(c2nccc(-c3cnn4ncccc34)n2)C1` is reported as 100% (binding; 1 µM).
`O=C(O)c1cc(-c2ccc(C3CCNCC3)cc2)c2ccc(-c3ccc(C(F)(F)F)cc3)cc2c1` has a remaining binding of 100% (cell-free assay, competition with immobilised ligand; 1 µM).
The remaining binding of `Cc1cnn2ncc(-c3ccnc(N(C)C)n3)c2c1` is reported as 100% (binding; 1 µM).
The remaining binding of `C=CC(=O)N1CCC(C(=O)NCC(=O)N2CCN(c3nc(-c4cnc(N)nc4C(F)F)nc(N4CCOCC4)n3)CC2)CC1` is reported as 100% (binding, competition with immobilised ligand; 1 µM).
For `c1cnn2ncc(-c3ccnc(N4CCC45COC5)n3)c2c1`, the remaining binding was 100% (binding; 1 µM).
The remaining binding of `CNC(=O)c1ccccc1Nc1cc(Nc2ccc(N3CCOCC3)cc2OC)ncc1C(F)(F)F` is reported as under 10% (binding, competition with immobilised ligand; 1 µM).
`N[C@@H]1CCN(c2nccc(-c3cnn4ncccc34)n2)C1` has a remaining binding of 100% (binding; 1 µM).
`CN([C@@H]1CCc2c(CC(=O)O)c3ccccc3n2C1)S(=O)(=O)c1ccc(F)cc1` has a remaining binding of 100% (cell-free assay, competition with immobilised ligand; 1 µM).
